{"source": "ChEMBL document CHEMBL5653622", "about": "(Oncotarget, 2016)", "key": {"[1]": {"biological_target": "Myosin light chain kinase, smooth muscle (Homo sapiens) (UniProt Q15746)", "sequence (Q15746 whole entry)": "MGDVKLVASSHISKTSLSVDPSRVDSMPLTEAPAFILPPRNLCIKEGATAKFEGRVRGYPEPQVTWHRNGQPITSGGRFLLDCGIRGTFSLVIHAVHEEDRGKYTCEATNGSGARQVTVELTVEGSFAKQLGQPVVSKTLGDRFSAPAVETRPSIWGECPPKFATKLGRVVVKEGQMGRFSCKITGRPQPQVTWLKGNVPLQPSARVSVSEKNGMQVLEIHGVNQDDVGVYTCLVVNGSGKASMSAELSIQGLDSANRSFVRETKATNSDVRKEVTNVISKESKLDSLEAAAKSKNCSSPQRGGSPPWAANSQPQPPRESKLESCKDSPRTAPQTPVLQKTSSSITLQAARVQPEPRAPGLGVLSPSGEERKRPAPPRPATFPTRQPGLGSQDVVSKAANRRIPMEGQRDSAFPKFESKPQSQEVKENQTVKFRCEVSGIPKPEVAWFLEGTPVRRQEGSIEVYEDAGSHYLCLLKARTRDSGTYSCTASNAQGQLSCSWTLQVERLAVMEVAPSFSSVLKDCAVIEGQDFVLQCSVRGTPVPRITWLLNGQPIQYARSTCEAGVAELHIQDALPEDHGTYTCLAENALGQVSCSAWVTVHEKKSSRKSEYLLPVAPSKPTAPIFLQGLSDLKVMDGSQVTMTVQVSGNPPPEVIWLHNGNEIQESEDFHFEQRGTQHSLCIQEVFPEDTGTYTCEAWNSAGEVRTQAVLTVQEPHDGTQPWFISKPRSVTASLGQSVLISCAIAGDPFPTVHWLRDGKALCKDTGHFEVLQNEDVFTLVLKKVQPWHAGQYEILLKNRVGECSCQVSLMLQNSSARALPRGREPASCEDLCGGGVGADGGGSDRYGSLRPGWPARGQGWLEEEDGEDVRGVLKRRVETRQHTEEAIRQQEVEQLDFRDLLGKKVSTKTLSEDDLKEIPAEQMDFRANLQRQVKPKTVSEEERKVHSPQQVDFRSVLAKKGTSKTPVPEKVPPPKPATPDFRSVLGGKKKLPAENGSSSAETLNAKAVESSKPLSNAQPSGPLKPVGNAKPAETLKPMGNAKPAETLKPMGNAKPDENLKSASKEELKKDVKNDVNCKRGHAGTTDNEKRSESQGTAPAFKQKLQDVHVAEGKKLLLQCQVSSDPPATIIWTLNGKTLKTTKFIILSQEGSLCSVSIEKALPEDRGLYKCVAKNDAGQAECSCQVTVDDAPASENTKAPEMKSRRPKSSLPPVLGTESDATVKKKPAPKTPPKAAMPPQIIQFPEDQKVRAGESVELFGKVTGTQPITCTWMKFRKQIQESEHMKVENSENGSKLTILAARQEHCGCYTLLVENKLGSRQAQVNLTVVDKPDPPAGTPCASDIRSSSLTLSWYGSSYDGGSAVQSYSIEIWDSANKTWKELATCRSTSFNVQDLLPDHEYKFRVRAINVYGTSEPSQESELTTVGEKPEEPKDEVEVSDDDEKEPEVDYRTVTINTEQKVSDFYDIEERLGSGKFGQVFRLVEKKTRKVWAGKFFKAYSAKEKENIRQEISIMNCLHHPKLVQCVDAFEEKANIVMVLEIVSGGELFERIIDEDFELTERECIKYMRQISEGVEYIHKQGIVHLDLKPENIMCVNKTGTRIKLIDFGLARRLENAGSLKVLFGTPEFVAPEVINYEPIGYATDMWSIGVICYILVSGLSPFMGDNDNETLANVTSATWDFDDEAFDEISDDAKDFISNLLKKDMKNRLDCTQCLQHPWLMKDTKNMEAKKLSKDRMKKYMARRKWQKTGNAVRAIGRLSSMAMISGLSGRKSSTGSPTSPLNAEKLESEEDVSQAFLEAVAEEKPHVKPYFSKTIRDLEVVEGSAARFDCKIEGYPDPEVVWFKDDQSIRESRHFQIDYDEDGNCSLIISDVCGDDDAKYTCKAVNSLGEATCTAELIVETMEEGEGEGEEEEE", "assay": "Inhibition of human SmMLCK assessed as remaining activity at 10 uM in presence of ATP by radiometric kinase assay relative to control"}, "[2]": {"biological_target": "Mitogen-activated protein kinase kinase kinase 5 (Homo sapiens) (UniProt Q99683)", "assay": "Inhibition of human ASK1 assessed as remaining activity at 10 uM in presence of ATP by radiometric kinase assay relative to control"}, "[3]": {"assay": "Inhibition of human CDK2/Cyclin A by FRET based Z-LYTE kinase assay"}, "[4]": {"assay": "Toxicity in Emu-Myc driven transgenic mouse transplant model of B-cell lymphoma assessed as reduction in weight of lung at 150 mg/kg, po administered for 9 days", "assay_type": "organism-based", "settings": "in vivo, 216 h, time 9 day"}, "[5]": {"assay": "Toxicity in CRTac:Ncr-Fox1 mouse xenografted with human Calu-6 cells assessed as body weight at 150 mg/kg, po administered for 3 days in presence of gemcitabine relative to control", "assay_type": "organism-based", "settings": "in vivo, 72 h, time 3 day"}, "[6]": {"tested_on": "HT-29", "assay": "Induction of apoptosis in human HT-29 cells assessed as phosphorylation of H2AX on S139 in presence of gemcitabine by Western blotting analysis", "assay_type": "functional, cell-based"}, "[7]": {"biological_target": "Dual specificity protein kinase CLK2 (Homo sapiens, UniProt P49760)", "assay": "Inhibition of human CLK2 at 10 uM in presence of ATP by radiometric kinase assay relative to control"}, "[8]": {"biological_target": "Receptor tyrosine-protein kinase erbB-4 (Homo sapiens) (UniProt Q15303)", "assay": "Inhibition of human HER4 assessed as remaining activity at 10 uM in presence of ATP by radiometric kinase assay relative to control"}, "[9]": {"biological_target": "Ephrin type-B receptor 3 (Homo sapiens) (UniProt P54753)", "assay": "Inhibition of human EPH-B3 assessed as remaining activity at 10 uM in presence of ATP by radiometric kinase assay relative to control"}, "[10]": {"assay": "AUC (0 to infinity) in BALB/C mouse spleen at 10 mg/kg, po by LC/MS-MS analysis", "assay_type": "ADME, organism-based"}, "[11]": {"biological_target": "Homeodomain-interacting protein kinase 1 (Homo sapiens) (UniProt Q86Z02)", "assay": "Inhibition of human HIPK1 assessed as remaining activity at 10 uM in presence of ATP by radiometric kinase assay relative to control"}, "[12]": {"biological_target": "Protein kinase C gamma type (Homo sapiens) (UniProt P05129)", "assay": "Inhibition of human PKC gamma assessed as remaining activity at 10 uM in presence of ATP by radiometric kinase assay relative to control"}, "[13]": {"biological_target": "Dual specificity protein kinase TTK (Homo sapiens) (UniProt P33981)", "assay": "Inhibition of human TTK assessed as remaining activity at 10 uM in presence of ATP by radiometric kinase assay relative to control"}, "[14]": {"tested_on": "Mus musculus", "assay": "In vivo inhibition of CHK1 in CRTac:Ncr-Fox1 athymic mouse xenografted with human Calu-6 cells assessed as inhibition of CHK1 phosphorylation on S296 at 150 mg/kg, po in presence of gemcitabine and carboplatin by ELISA analysis", "assay_type": "functional, organism-based"}, "[15]": {"biological_target": "Casein kinase I (Homo sapiens) (UniProt Q9HCP0+P78368+P48730+P49674+P48729)", "assay": "Inhibition of human CK1 assessed as remaining activity at 10 uM in presence of ATP by radiometric kinase assay relative to control", "assay_type": "protein assay"}, "[16]": {"biological_target": "Serine/threonine-protein kinase PAK 2 (Homo sapiens) (UniProt Q13177)", "sequence (Q13177 whole entry)": "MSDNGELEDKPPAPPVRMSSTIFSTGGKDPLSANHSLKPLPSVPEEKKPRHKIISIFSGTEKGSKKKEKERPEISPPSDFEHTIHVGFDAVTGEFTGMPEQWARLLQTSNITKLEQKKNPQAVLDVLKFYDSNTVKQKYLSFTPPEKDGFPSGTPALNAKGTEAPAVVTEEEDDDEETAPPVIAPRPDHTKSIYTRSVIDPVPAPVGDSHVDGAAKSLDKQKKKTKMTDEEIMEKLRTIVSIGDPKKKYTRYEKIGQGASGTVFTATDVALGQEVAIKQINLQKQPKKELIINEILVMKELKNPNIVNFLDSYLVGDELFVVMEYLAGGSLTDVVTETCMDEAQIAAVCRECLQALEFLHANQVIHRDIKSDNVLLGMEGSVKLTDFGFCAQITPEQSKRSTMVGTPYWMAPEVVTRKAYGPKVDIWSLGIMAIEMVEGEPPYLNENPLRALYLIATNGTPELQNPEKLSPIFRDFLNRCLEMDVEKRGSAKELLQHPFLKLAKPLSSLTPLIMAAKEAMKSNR", "assay": "Inhibition of human PAK2 assessed as remaining activity at 10 uM in presence of ATP by radiometric kinase assay relative to control"}, "[17]": {"tested_on": "Mus musculus", "assay": "In vivo inhibition of CHK1 in CRTac:Ncr-Fox1 mouse xenografted with human HT-29 cells assessed as reduction of phosphorylation of CHK1 on S296 at 100 mg/kg, po administered for 24 hrs by Western blotting analysis", "assay_type": "functional, organism-based", "summary_of_the_method": "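HT29 s.c. xenografts in female athymic nude mice. Single gemcitabine dose 100mg/kg i.v. on day 0, then one inhibitor dose 50 or 100mg/kg p.o. (DPTW vehicle) 24h later. Tumors taken 24h after the last dose, western blotted, and signals quantified by normalizing to GAPDH.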"}, "[18]": {"biological_target": "MAP/microtubule affinity-regulating kinase 3 (Homo sapiens, UniProt P27448)", "assay": "Inhibition of human MARK3 assessed as remaining activity at 10 uM in presence of ATP by radiometric kinase assay relative to control"}, "[19]": {"biological_target": "Serine/threonine-protein kinase MARK2 (Homo sapiens) (UniProt Q7KZI7)", "sequence (Q7KZI7 whole entry)": "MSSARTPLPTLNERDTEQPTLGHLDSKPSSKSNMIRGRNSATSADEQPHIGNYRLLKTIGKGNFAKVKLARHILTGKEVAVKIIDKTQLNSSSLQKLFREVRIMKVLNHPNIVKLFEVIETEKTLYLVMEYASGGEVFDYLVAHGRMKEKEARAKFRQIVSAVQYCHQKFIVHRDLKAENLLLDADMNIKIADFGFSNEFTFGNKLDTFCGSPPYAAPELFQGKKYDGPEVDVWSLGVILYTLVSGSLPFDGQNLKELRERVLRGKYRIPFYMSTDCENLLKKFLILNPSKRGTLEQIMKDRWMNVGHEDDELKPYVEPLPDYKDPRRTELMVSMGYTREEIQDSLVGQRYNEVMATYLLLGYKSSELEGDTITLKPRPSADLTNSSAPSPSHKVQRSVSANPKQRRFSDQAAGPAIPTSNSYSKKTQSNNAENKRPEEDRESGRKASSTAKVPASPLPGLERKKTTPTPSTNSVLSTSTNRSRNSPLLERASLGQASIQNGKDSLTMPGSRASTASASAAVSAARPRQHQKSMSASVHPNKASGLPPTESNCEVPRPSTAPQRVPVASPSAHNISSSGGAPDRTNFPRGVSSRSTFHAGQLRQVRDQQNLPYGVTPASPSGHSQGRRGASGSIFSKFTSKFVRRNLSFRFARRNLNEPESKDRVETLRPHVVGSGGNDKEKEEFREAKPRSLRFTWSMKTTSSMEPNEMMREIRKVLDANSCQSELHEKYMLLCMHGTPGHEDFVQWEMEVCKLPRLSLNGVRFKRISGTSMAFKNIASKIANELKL", "assay": "Inhibition of human MARK2 assessed as remaining activity at 10 uM in presence of ATP by radiometric kinase assay relative to control"}, "[20]": {"biological_target": "MAP kinase-activated protein kinase 2 (Homo sapiens) (UniProt P49137)", "assay": "Inhibition of human MAPKAP-K2 assessed as remaining activity at 10 uM in presence of ATP by radiometric kinase assay relative to control"}, "[21]": {"biological_target": "Dual specificity mitogen-activated protein kinase kinase 1 (Homo sapiens) (UniProt Q02750)", "assay": "Inhibition of human MKK1 assessed as remaining activity at 10 uM in presence of ATP by radiometric kinase assay relative to control"}, "[22]": {"tested_on": "SW-620", "assay": "Induction of apoptosis in human SW620 cells assessed as increased in cleaved PARP in presence of SN38 by Western blotting analysis", "assay_type": "functional, cell-based"}, "[23]": {"biological_target": "Serine/threonine-protein kinase BRSK1 (Homo sapiens) (UniProt Q8TDC3)", "assay": "Inhibition of human BRSK1 at 10 uM in presence of ATP by radiometric kinase assay relative to control"}, "[24]": {"biological_target": "Serine/threonine-protein kinase 26 (Homo sapiens) (UniProt Q9P289)", "sequence (Q9P289 2-416 limits assumed)": "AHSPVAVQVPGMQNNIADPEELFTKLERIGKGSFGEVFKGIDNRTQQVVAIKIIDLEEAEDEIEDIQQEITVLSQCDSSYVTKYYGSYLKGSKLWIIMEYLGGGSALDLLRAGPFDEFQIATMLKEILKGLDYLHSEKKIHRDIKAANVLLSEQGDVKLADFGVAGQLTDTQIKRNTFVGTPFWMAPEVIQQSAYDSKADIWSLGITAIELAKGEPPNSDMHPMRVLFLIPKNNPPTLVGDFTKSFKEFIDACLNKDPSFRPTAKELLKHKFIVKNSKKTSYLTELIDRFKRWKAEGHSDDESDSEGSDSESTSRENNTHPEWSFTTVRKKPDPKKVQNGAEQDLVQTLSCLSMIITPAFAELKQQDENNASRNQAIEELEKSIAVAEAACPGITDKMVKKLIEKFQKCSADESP", "assay": "Inhibition of human MST4 assessed as remaining activity at 10 uM in presence of ATP by radiometric kinase assay relative to control"}, "[25]": {"biological_target": "High affinity nerve growth factor receptor (Homo sapiens) (UniProt P04629)", "assay": "Inhibition of human TrkA assessed as remaining activity at 10 uM in presence of ATP by radiometric kinase assay relative to control"}, "[26]": {"biological_target": "Homeodomain-interacting protein kinase 2 (Homo sapiens) (UniProt Q9H2X6)", "sequence (Q9H2X6 whole entry, looked up)": "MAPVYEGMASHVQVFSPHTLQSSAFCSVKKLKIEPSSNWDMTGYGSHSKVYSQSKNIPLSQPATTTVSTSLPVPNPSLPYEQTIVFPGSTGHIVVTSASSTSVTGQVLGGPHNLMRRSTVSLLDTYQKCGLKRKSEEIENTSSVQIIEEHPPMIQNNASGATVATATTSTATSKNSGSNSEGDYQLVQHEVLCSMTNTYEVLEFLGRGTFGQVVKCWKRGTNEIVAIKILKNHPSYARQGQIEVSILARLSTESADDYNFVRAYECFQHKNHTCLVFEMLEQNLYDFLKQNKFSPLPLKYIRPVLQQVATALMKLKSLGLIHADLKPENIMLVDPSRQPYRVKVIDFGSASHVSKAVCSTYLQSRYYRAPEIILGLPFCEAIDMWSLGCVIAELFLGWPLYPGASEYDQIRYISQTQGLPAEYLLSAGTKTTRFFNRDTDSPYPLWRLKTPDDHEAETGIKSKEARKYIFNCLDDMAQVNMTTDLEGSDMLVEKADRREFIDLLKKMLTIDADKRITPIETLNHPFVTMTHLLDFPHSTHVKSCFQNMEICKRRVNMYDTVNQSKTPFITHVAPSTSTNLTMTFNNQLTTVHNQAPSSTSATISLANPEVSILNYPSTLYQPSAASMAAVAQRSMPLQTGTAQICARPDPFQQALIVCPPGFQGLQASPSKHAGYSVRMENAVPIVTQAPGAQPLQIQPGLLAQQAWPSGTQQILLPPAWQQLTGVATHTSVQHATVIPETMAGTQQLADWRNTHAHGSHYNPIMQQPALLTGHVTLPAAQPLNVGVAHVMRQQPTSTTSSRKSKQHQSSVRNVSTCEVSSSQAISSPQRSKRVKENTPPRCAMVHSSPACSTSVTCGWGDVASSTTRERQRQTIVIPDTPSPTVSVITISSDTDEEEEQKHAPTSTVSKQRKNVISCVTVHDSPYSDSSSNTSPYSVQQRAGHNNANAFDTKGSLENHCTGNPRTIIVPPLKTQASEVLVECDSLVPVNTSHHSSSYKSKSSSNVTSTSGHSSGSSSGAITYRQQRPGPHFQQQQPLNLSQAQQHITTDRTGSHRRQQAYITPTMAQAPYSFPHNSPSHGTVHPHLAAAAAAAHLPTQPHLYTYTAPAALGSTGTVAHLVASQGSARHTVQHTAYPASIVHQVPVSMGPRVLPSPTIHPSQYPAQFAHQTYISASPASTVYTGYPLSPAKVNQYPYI", "assay": "Inhibition of human HIPK2 assessed as remaining activity at 10 uM in presence of ATP by radiometric kinase assay relative to control"}, "[27]": {"biological_target": "Protein-tyrosine kinase 6 (Homo sapiens) (UniProt Q13882)", "assay": "Inhibition of human BRK assessed as remaining activity at 10 uM in presence of ATP by radiometric kinase assay relative to control"}, "[28]": {"biological_target": "Serine/threonine-protein kinase MARK1 (Homo sapiens) (UniProt Q9P0L2)", "assay": "Inhibition of human MARK1 assessed as remaining activity at 10 uM in presence of ATP by radiometric kinase assay relative to control"}, "[29]": {"biological_target": "Dual specificity mitogen-activated protein kinase kinase 2 (Homo sapiens) (UniProt P36507)", "assay": "Inhibition of human MKK2 assessed as remaining activity at 10 uM in presence of ATP by radiometric kinase assay relative to control"}, "[30]": {"assay": "Toxicity in Emu-Myc driven transgenic mouse transplant model of B-cell lymphoma assessed as change in body temperature at 150 mg/kg, po administered for 9 days", "assay_type": "organism-based", "settings": "in vivo, 216 h, time 9 day"}}, "note": "Activity calls are given as the source filed them. No cut-off for these calls is given here."}
{"smiles": "N#Cc1cnc(Nc2cc(NC[C@H]3CNCCO3)c(C(F)(F)F)cn2)cn1", "note": "[SRA-737]", "values": [{"measurement": "Activity", "setting": "[1]", "value": 84, "unit": "%"}, {"measurement": "Activity", "setting": "[2]", "value": 80, "unit": "%"}, {"measurement": "IC50", "setting": "[3]", "value": 3.85, "unit": "µM"}, {"measurement": "Activity", "setting": "[4]", "value": "Toxic"}, {"measurement": "Activity", "setting": "[5]", "value": 98, "unit": "%"}, {"measurement": "Activity", "setting": "[6]", "value": "Active"}, {"measurement": "inhibition", "setting": "[7]", "value": 94, "unit": "%"}, {"measurement": "Activity", "setting": "[8]", "value": 110, "unit": "%"}, {"measurement": "Activity", "setting": "[9]", "value": 93, "unit": "%"}, {"measurement": "AUC(0-inf)", "setting": "[10]", "value": 223, "unit": "µM·h"}, {"measurement": "Activity", "setting": "[11]", "value": 77, "unit": "%"}, {"measurement": "Activity", "setting": "[12]", "value": 87, "unit": "%"}, {"measurement": "Activity", "setting": "[13]", "value": 36, "unit": "%"}, {"measurement": "inhibition", "setting": "[14]", "value": "Active"}, {"measurement": "Activity", "setting": "[15]", "value": 85, "unit": "%"}, {"measurement": "Activity", "setting": "[16]", "value": 96, "unit": "%"}, {"measurement": "Activity", "setting": "[17]", "value": "Active"}, {"measurement": "Activity", "setting": "[18]", "value": 13, "unit": "%"}, {"measurement": "Activity", "setting": "[19]", "value": 21, "unit": "%"}, {"measurement": "Activity", "setting": "[20]", "value": 94, "unit": "%"}, {"measurement": "Activity", "setting": "[21]", "value": 68, "unit": "%"}, {"measurement": "Activity", "setting": "[22]", "value": "Active"}, {"measurement": "inhibition", "setting": "[23]", "value": 88, "unit": "%"}, {"measurement": "Activity", "setting": "[24]", "value": 44, "unit": "%"}, {"measurement": "Activity", "setting": "[25]", "value": 31, "unit": "%"}, {"measurement": "Activity", "setting": "[26]", "value": 92, "unit": "%"}, {"measurement": "Activity", "setting": "[27]", "value": 108, "unit": "%"}, {"measurement": "Activity", "setting": "[28]", "value": 43, "unit": "%"}, {"measurement": "Activity", "setting": "[29]", "value": 61, "unit": "%"}, {"measurement": "Activity", "setting": "[30]", "value": "Non-Toxic"}]}
